What was measured:
[1] = Cytotoxicity against human 184B5 cells after 72 hrs by MTT assay; type: cell-based; settings: for GI50 at 72 h: 184B5 cells; for LC50 / TGI: 184b5, 72 h
Outline: (§1)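 Non-malignant lines: 184B5 (normal breast) in Hams F-12/DMEM (50:50) with published supplements; BEAS-2B (bronchial epithelium) in Hams F-12/DMEM (50:50) with 10% foetal calf serum, 2 mM L-glutamine, penicillin/streptomycin. Compounds at five concentrations, 0.01–100 μM, 72 h, 37 °C, 5% CO2; MTT read-out. GI50, TGI, LC50 relative to untreated controls; ≥3 independent experiments in quadruplicate.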

[2] = Cytotoxicity against human HTB-54 cells after 72 hrs by MTT assay; type: functional; settings: HTB-54, 72 h; for CC50: read-out: LC50 (the source's name)
Outline: (§2)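 CCRF-CEM, HT-29, PC-3 and HTB-54 cells grown in RPMI 1640 with 10% foetal calf serum, 2 mM L-glutamine, penicillin/streptomycin, 10 mM HEPES (pH 7.4). Five concentrations, 0.01–100 μM, 72 h at 37 °C, 5% CO2; MTT read-out. GI50, TGI and LC50 versus untreated controls; at least 3 independent experiments in quadruplicate.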

HT-29 = test: Cytotoxicity against human HT-29 cells after 72 hrs by MTT assay; type: functional; settings: HT-29, 72 h; outline: as §2
[3] = Cytotoxicity against human BEAS2B cells after 72 hrs by MTT assay; type: cell-based, BEAS-2B; settings: for GI50 at 72 h: BEAS2B cells; for LC50 / TGI: beas-2b, 72 h; outline: as §1
CCRF-CEM = test: Cytotoxicity against human CCRF-CEM cells after 72 hrs by MTT assay; type: functional; outline: as §2
[4] = Antioxidant activity assessed as DPPH radical scavenging activity at 0.5 mg/ml after 180 mins; type: physicochemical; settings: 3 h
Outline: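 Compounds in absolute ethanol, serially diluted from 1 mg/mL, mixed 1:1 with […] in ethanol. Final range 0.016–0.5 mg/mL, 6 concentrations. Incubated at 37 °C in the dark, with decolourisation followed at 517 nm at several time intervals. % scavenged = (A vehicle control − A sample)/A control × 100. Quadruplicate; mean ± SD.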

[5] = Cytotoxicity against human PC3 cells after 72 hrs by MTT assay; type: functional; settings: PC-3, 72 h; outline: as §2
MCF7 = test: Cytotoxicity against human MCF7 cells after 72 hrs by MTT assay; type: functional; settings: MCF7, 72 h; for CC50: read-out: LC50 (the source's name)
Outline: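 MCF-7 cells grown in EMEM with 10% foetal calf serum, 2 mM L-glutamine, 100 units/mL penicillin, 100 µg/mL streptomycin. Exposed to five concentrations between 0.01 and 100 μM for 72 h, 37 °C, humidified 5% CO2; MTT read-out. GI50, TGI, LC50 relative to untreated controls; ≥3 independent experiments in quadruplicate.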

[6] = Antioxidant activity assessed as ABTS radical scavenging activity by measuring Trolox equivalent antioxidant capacity after 6 mins; type: physicochemical; settings: 0.1 h
Outline: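 ABTS dissolved in deionized water at 1 mg/mL, oxidised to radical cation with potassium persulfate (2.45 mM final), kept overnight at room temperature in dark, then diluted with 50% ethanol to A741 = 0.700 ± 0.02. Compound (1 mg/mL ethanol stock) added 1:10 (0.1 mg/mL); A741 decrease read after 6 min against 50% ethanol blank. Trolox positive control; quadruplicate; TEAC from calibration curve.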

| SMILES | GI50 at 72 h [1] | LC50 [1] | TGI [1] | GI50 [2] | TGI [2] | CC50 [2] | GI50 (HT-29) | LC50 (HT-29) | TGI (HT-29) | GI50 at 72 h [3] | LC50 [3] | TGI [3] | GI50 (CCRF-CEM) | LC50 (CCRF-CEM) | TGI (CCRF-CEM) | GI50 [5] | LC50 (concentration causing 50% net cell kill) [5] | TGI [5] | GI50 (MCF7) | TGI (MCF7) | also measured |
| --- | --- | --- | --- | --- | --- | --- | --- | --- | --- | --- | --- | --- | --- | --- | --- | --- | --- | --- | --- | --- | --- |
| CCCCCCOC(=O)Nc1ccc([Se][Se]c2ccc(NC(=O)OCCCCCC)cc2)cc1 | 4.6 µM | 53.4 µM | 9.8 µM | 31 µM | 54.3 µM | 77.2 µM | 11 µM | 74.2 µM | 42.6 µM | 0.01 µM | 51.8 µM | 6.9 µM | 6.2 µM | 67.3 µM | 34.4 µM | 0.6 µM | 66.7 µM | 25.7 µM | 15.8 µM | 52.9 µM | inhibition (INH) [4]: < 16%; CC50 (MCF7): 89.9 µM |
| N#C[Se]c1ccc(NC(=O)OCC2=Cc3ccccc3S2(=O)=O)cc1 | 5.3 µM | 59.7 µM | 19.2 µM | 6.8 µM | 26.9 µM | 62.7 µM | 26.1 µM | 74.3 µM | 50.2 µM | 7.7 µM | 64.3 µM | 29 µM | 3.3 µM | 8.9 µM | 6.1 µM | 6.3 µM | 59.8 µM | 21.3 µM | 8.3 µM | 34.9 µM | Activity [6]: 1.92 µg/µL; CC50 (MCF7): 66.1 µM |
| CCCCCCOC(=O)Nc1ccc([Se]C#N)cc1 | 4.6 µM | 60.1 µM | 20 µM | 23.6 µM | 48.5 µM | 73 µM | 10.7 µM | 69.9 µM | 40.3 µM | 2.8 µM | 68 µM | 35.9 µM | 19.7 µM | 72.7 µM | 46.2 µM | 17.3 µM | 72 µM | 44.6 µM | 6.6 µM | 30.5 µM | inhibition (INH) [4]: > 25%; CC50 (MCF7): 63.9 µM |
| O=C(Nc1ccc([Se][Se]c2ccc(NC(=O)OCC3=Cc4ccccc4S3(=O)=O)cc2)cc1)OCC1=Cc2ccccc2S1(=O)=O | 2.6 µM | 7.5 µM | 5 µM | 4.4 µM | 6.3 µM | 8.2 µM | 3 µM | 7.8 µM | 5.4 µM | 3.5 µM | 7.9 µM | 5.7 µM | 2.3 µM | 7.5 µM | 4.9 µM | 3.8 µM | 7.9 µM | 5.8 µM | 3.2 µM | 5.7 µM | Activity [6]: 5.78 µg/µL; CC50 (MCF7): 8.2 µM |
| Cc1ccc(OC(=O)Nc2ccc([Se][Se]c3ccc(NC(=O)Oc4ccc(C)cc4)cc3)cc2)cc1 | 3.5 µM | 37.2 µM | 7.6 µM | 24.9 µM | 57 µM | 89.1 µM | 7.9 µM | 70.9 µM | 39.4 µM | 0.7 µM | 61.8 µM | 19.2 µM | 21.4 µM | 75.6 µM | 48.5 µM | 4.4 µM | 64.8 µM | 28.2 µM | 6.9 µM | 37.7 µM | inhibition (INH) [4]: > 50%; CC50 (MCF7): 74 µM |
| O=C(Nc1ccc([Se][Se]c2ccc(NC(=O)OCc3ccccc3)cc2)cc1)OCc1ccccc1 | 0.1 µM | 36.2 µM | 5.8 µM | 23.8 µM | 50.9 µM | 78 µM | 1.8 µM | 69 µM | 35.4 µM | 0.01 µM | 58.5 µM | 17.3 µM | 6.4 µM | 67.9 µM | 34.6 µM | 0.1 µM | 70.4 µM | 33.5 µM | 5.2 µM | 38.6 µM | inhibition (INH) [4]: 7.4%; CC50 (MCF7): 74.5 µM |
| O=C(Nc1ccc([Se][Se]c2ccc(NC(=O)Oc3ccccc3)cc2)cc1)Oc1ccccc1 | 4.5 µM | 48.9 µM | 9 µM | 22.7 µM | 56.2 µM | 89.8 µM | 13 µM | 70.2 µM | 41.6 µM | 1.4 µM | 50.7 µM | 8.6 µM | 22.4 µM | 73.7 µM | 48.1 µM | 5.3 µM | 62.9 µM | 27.2 µM | 8 µM | 36.7 µM | inhibition (INH) [4]: 66.9%; CC50 (MCF7): 69 µM |
| CCCOC(=O)Nc1ccc([Se]C#N)cc1 | 3.7 µM | 50.9 µM | 9.1 µM | 28.9 µM | 51.9 µM | 74.9 µM | 28.4 µM | 75.4 µM | 51.9 µM | 19.2 µM | 73.5 µM | 46.3 µM | 9.3 µM | 68.8 µM | 38.4 µM | 21.1 µM | 73.8 µM | 47.4 µM | 8 µM | 34.4 µM | Activity [6]: 6.27 µg/µL; CC50 (MCF7): 67.5 µM |
